Measured values pooled from the literature.
Protocols differ between the studies behind these lines.
KIT A829P: Mast/stem cell growth factor receptor Kit (KIT, Homo sapiens, UniProt P10721, A829P)
KIT D816V: Mast/stem cell growth factor receptor Kit (KIT, Homo sapiens, UniProt P10721, D816V)
KIT T670I/V559D: Mast/stem cell growth factor receptor Kit (KIT, Homo sapiens, UniProt P10721, T670I/V559D)
KIT V559D/V654A: Mast/stem cell growth factor receptor Kit (KIT, Homo sapiens, UniProt P10721, V559D/V654A)
KIT autoinhibited: Mast/stem cell growth factor receptor Kit, autoinhibited (KIT, Homo sapiens, UniProt P10721)
KIT: Mast/stem cell growth factor receptor Kit (KIT, Homo sapiens, UniProt P10721)
KIT D816H: Mast/stem cell growth factor receptor Kit (KIT, Homo sapiens, UniProt P10721, D816H)
KIT L576P: Mast/stem cell growth factor receptor Kit (KIT, Homo sapiens, UniProt P10721, L576P)

| Compound | target | effect on | method | concentration | remaining binding [%] |
| --- | --- | --- | --- | --- | --- |
| CN1CCN(c2ccc(Nc3nccc(-c4cccc([N+](=O)[O-])c4)n3)cc2C(F)(F)F)CC1 | KIT A829P | binding |  | 10 µM | 4.3 |
| O=C(Nc1c[nH]nc1C(=O)NC1CCNCC1)c1cc(F)cc(F)c1 | KIT A829P | binding | competition with immobilised ligand | 1 µM | 92 |
| O=C(c1ccc(Nc2ncc(Cl)c(-c3ccc(Cl)s3)n2)cc1)N1CCC(N2CCCC2)CC1 | KIT D816V | binding | competition with immobilised ligand | 1 µM | 17 |
| CN(C)c1ncc(F)c(-c2cnn3ncccc23)n1 | KIT T670I/V559D | binding |  | 1 µM | 100 |
| O=c1nc(-c2ccccn2)sc2ccccc12 | KIT V559D/V654A | binding | competition with immobilised ligand | 1 µM | 100 |
| F[C@@H]1CCN(c2nccc(-c3cnn4ncccc34)n2)C1 | KIT autoinhibited | binding |  | 1 µM | 100 |
| O=C(NC[C@@H]1[C@H]2CN(C(=O)OCc3cc(C(F)(F)F)cc(C(F)(F)F)c3)C[C@@H]12)c1ccc2[nH]nnc2c1 | KIT | cell-free assay | competition with immobilised ligand | 1 µM | 89 |
| Cc1cnc(Nc2ccc(C(=O)N3CCC(N4CCCC4)CC3)cc2)nc1-c1cc2ccccc2s1 | KIT D816V | binding | competition with immobilised ligand | 1 µM | 5.2 |
| CNC(=O)[C@@H]1CC[C@@H](n2c(-c3ccc4cnccc4c3)nc3ccc(C(=O)NCc4cccc(C(N)=O)c4)cc32)C1 | KIT D816V | binding | competition with immobilised ligand | 1 µM | 99 |
| COc1ncc2cc3ccccc3nc2c1C#N | KIT | cell-free assay | competition with immobilised ligand | 5 µM | 92 |
| N[C@@H]1CCN(c2nccc(-c3cnn4ncccc34)n2)C1 | KIT | binding |  | 1 µM | 95 |
| NS(=O)(=O)c1cc(NC(=O)C2(c3ccccc3Cl)CC2)ccc1Oc1cccc(Cl)c1 | KIT T670I/V559D | cell-free assay | competition with immobilised ligand | 1 µM | 85 |
| COc1ccnn2ncc(-c3ccnc(N(C)C)n3)c12 | KIT | binding |  | 1 µM | 100 |
| O=C(NCCCN1CCOCC1)c1ccc(Nc2ncc(Cl)c(-c3ccc(Cl)s3)n2)cc1 | KIT D816H | binding | competition with immobilised ligand | 1 µM | 22 |
| CN(c1nccc(-c2cnn3ncccc23)n1)C1CC1 | KIT A829P | binding |  | 1 µM | 88 |
| c1cncc(-c2cccc(Nc3nccc(NC4CCCCC4)n3)c2)c1 | KIT autoinhibited | binding | competition with immobilised ligand | 10 µM | 43 |
| C=CC(=O)N1CCC(C(=O)NCC(=O)N2CCN(c3nc(-c4cnc(N)nc4C(F)F)nc(N4CCOCC4)n3)CC2)CC1 | KIT V559D/V654A | binding | competition with immobilised ligand | 1 µM | 100 |

| Compound | target | effect on | method | concentration | remaining binding [%] |
| --- | --- | --- | --- | --- | --- |
| Cc1nc(C2CCN(C(=O)c3ccc(OC(F)(F)F)cc3N)CC2)c2ncc(N3CCN(C)CC3)cc2n1 | KIT L576P | cell-free assay | competition with immobilised ligand | 1 µM | 87 |
| COc1cnc(Nc2cccc(S(N)(=O)=O)c2)nc1N1CCN(c2ccccc2)C(=O)C1 | KIT autoinhibited | binding | competition with immobilised ligand | 1 µM | 95 |
| CCN1CCN(Cc2ccc(C(=O)Nc3ccc(C)c(Oc4ccc5c(c4)CC(=O)N5)c3)cc2C(F)(F)F)CC1 | KIT D816H | binding | competition with immobilised ligand | 1 µM | 100 |
| C[C@@H]1CCN(c2nccc(-c3cnn4ncccc34)n2)C1 | KIT L576P | binding |  | 1 µM | 100 |
| CN1CCN(c2ccc(Nc3nccc(-c4ccccc4)n3)cc2C(F)(F)F)CC1 | KIT A829P | binding |  | 10 µM | 20 |
| O=C(O)[C@@H]1[C@@H](Cn2nnc3ccccc3c2=O)CC[C@H]1C(=O)c1ccc(OCCC2CCOCC2)cc1 | KIT D816H | cell-free assay | competition with immobilised ligand | 1 µM | 68 |
| Cc1cnn2ncc(-c3ccnc(N(C)C)n3)c2c1 | KIT D816H | binding |  | 1 µM | 83 |
| CC(C)(O)c1cncc(-c2nc3ccc(F)cc3n2C2CC2)c1 | KIT D816H | cell-free assay | competition with immobilised ligand | 1 µM | 100 |
| COc1cnc(Nc2cccc(S(N)(=O)=O)c2)nc1N1CCN(c2ccccc2)CC1 | KIT D816V | binding | competition with immobilised ligand | 1 µM | 92 |
| CS(=O)(=O)N1CCCC(NC(=O)[C@H](CCC2CCCCC2)NC(=O)c2ccc(CNc3ncnc4c3nnn4-c3ccccc3)cc2)C1 (stereo partly shown) | KIT T670I/V559D | cell-free assay | competition with immobilised ligand | 0.1 µM | 100 |
| O=C(NCC1CCOCC1)c1n[nH]cc1NC(=O)c1c(F)cccc1F | KIT A829P | binding | competition with immobilised ligand | 1 µM | 84 |
| CNC(=O)c1ccc(Nc2ncc(C(F)(F)F)c(NCc3nccnc3N(C)S(C)(=O)=O)n2)cc1 | KIT L576P | cell-free assay | competition with immobilised ligand | 0.1 µM | 86 |
| O=C(NCCCN1CCOCC1)c1ccc(Nc2nccc(-c3cc4ccccc4s3)n2)cc1 | KIT autoinhibited | binding | competition with immobilised ligand | 1 µM | 76 |
| CN(C)c1nccc(-c2cnn3ncccc23)n1 | KIT L576P | binding |  | 1 µM | 100 |
| Nc1ncc2c(n1)-c1c([nH]c3ccc(C#CC4CC4)cc13)CCCC2 | KIT | binding | competition with immobilised ligand | 1 µM | 95 |
| O=C(c1ccc(Nc2ncc(Cl)c(-c3cc4ccccc4s3)n2)cc1)N1CCC(N2CCCC2)CC1 | Mast/stem cell growth factor receptor Kit (KIT, Homo sapiens, UniProt P10721, V559D) | binding | competition with immobilised ligand | 1 µM | 6.6 |
| C[C@@H](c1ccc(-n2cnc3c(N)ncnc32)cc1)N1CCc2nn(C)c(Cc3ccccc3)c2C1=O | KIT L576P | binding | competition with immobilised ligand | 0.1 µM | 17 |
